Measured values of several laboratories.
Cell line: HCT-116
Observed: cell growth or viability

Structure (SMILES) | technique | time | IC50
O=C1CS/C(=N\c2ccc(F)cc2O)N1c1nnc(-c2ccc(C(F)(F)F)cc2/N=C2\SCC(=O)N2c2ccc(F)cc2O)s1 | MTT | – | 17.2 µM
C#Cc1cccc(Nc2ncnc3cc(OCCOC)c(OCCOC)cc23)c1 | LDH | 48 h | 5.14 µM
Cc1cccc([N+](=O)[O-])c1N=C1SCC(=O)N1c1nnc(-c2ccc(C(F)(F)F)cc2N=C2SCC(=O)N2c2c(C)cccc2[N+](=O)[O-])s1 | MTT | – | 61.2 µM
O=C(C=Cc1ccc(OCCCOc2ccc(C=CC(=O)c3cccs3)cc2)cc1)c1cccs1 | MTT | 48 h | 120 µM
Cc1cc(C)n(Cn2ccnc2)n1 | MTT | 24 h | 21.3 µM
O=[N+]([O-])c1cc(Br)c(O)c(C=NNc2ccc(Cl)cc2)c1 | MTT | 24 h | 16.6 µM
Cc1cccc(N=C2C(=O)N(Cc3cccc(Cl)c3)c3ccccc32)c1 | MTT | 48 h | 7.13 µM
Cc1cc(NS(=O)(=O)c2ccc(NC(=O)/C(C#N)=C/c3ccc(N4CCCC4)cc3)cc2)no1 | MTT | 48 h | 98.6 µM
Cc1ccc(NC(=O)Cn2cc(COc3ncnc4[nH]cnc34)nn2)c(C)c1 | MTT | – | > 100 µM
N#Cc1ccc(-c2cc(COc3cc(C(F)(F)F)nc4ccccc34)on2)cc1 | MTS | 72 h | > 100 µM
Fc1ccc(NC(=S)N/N=C/c2cccc3cc4ccccc4nc23)cc1 | MTT | 48 h | > 50 µM
O=P1(C2CCCCC2)CCCCC1 | MTT | 72 h | 13.8 µM
O=[N+]([O-])c1ccc(O)c(C=NNc2ccc(Cl)cc2)c1 | MTT | 24 h | 11 µM
COc1cc([C@@H]2c3cc4c(cc3[C@@H](O[C@@H]3O[C@@H]5CO[C@@H](C)O[C@H]5[C@H](O)[C@H]3O)[C@H]3COC(=O)[C@H]23)OCO4)cc(OC)c1O | MTS | 72 h | 0.59 µM
O=C1CS/C(=N\c2cc(C(F)(F)F)ccc2-c2nnc(N3C(=O)CS/C3=N\c3cc(O)cc(Br)c3)s2)N1c1cc(O)cc(Br)c1 | MTT | – | 78.1 µM
COc1ccc(N(Cc2nc(-c3ccc(F)cc3)cs2)C(=O)CCCCCC(=O)NO)cc1 | MTT | 72 h | 3.2 µM
O=C1CSC(=Nc2cc([N+](=O)[O-])ccc2[N+](=O)[O-])N1c1nnc(-c2ccc(C(F)(F)F)cc2N=C2SCC(=O)N2c2cc([N+](=O)[O-])ccc2[N+](=O)[O-])s1 | MTT | – | 80.9 µM
CC(C)c1ccc(/C=C2\N=C(SCC(=O)O)N(c3ccccc3)C2=O)cc1 | MTT | – | 44.3 µg/mL
Cc1cc(NS(=O)(=O)c2ccc(NC(=O)/C(C#N)=C/c3ccncc3)cc2)no1 | MTT | 48 h | 187 µM
FC(F)(F)c1cc(OCc2cc(-c3ccccn3)no2)c2ccccc2n1 | MTS | 72 h | > 100 µM
c1ccc(-c2noc(-c3nn(Cc4ccc5ccccc5c4)c4ccccc34)n2)cc1 | – | 48 h | 173 µM
O=C1CS/C(=N\c2cc(C(F)(F)F)ccc2-c2nnc(N3C(=O)CS/C3=N\c3ccc(-c4ccccc4)cc3)s2)N1c1ccc(-c2ccccc2)cc1 | MTT | – | 92.3 µM
O=C(C=Cc1cccs1)c1ccc(OCCCCOc2ccc(C(=O)C=Cc3cccs3)cc2)cc1 | MTT | 48 h | 356 µM
c1ccc(Cn2nc(-c3ncc(-c4ccccc4)s3)c3ccccc32)cc1 | – | 48 h | 50.6 µM
OCn1cncn1 | MTT | 24 h | 48.8 µM
Cc1cc2c(C(N)=O)cccc2n1-c1nc(NCc2ccccc2)c2c(n1)NC(C)CC2 (stereo not drawn) | ATP luminescence | 72 h | 0.9 µM
CC(C)c1cccc(C(C)C)c1N=C1C(=O)N(Cc2ccccc2)c2ccccc21 | MTT | 48 h | 11.7 µM

Structure (SMILES) | technique | time | IC50
Cc1cc2c(C(N)=O)nccc2n1-c1nc2c(c(NCc3ccccc3)n1)CCCN2 | ATP luminescence | 72 h | 2.3 µM
O=[N+]([O-])c1ccc(NC(=S)N/N=C/c2cccc3cc4ccccc4nc23)cc1 | MTT | 48 h | > 50 µM
Cc1noc(-c2nn(Cc3ccc(Cl)cc3Cl)c3ccccc23)n1 | – | 48 h | 192 µM
O=C1Nc2ccccc2C1=Nc1ccccc1I | MTT | 48 h | 31.5 µM
c1ccc(Cc2nnc(-c3nn(Cc4ccccc4)c4ccccc34)o2)cc1 | – | 48 h | 15.1 µM
O=C(CSc1nc2ccccc2s1)N/N=C/c1ccc(OCC(=O)Nc2ccc(Br)cc2)cc1 | MTS | 72 h | > 100 µM
CC1(P2(=O)CCCCC2)C=CCC=C1 | MTT | 72 h | > 100 µM
Cc1ccc(CN2C(=O)C(=Nc3cccc(Cl)c3)c3ccccc32)cc1 | MTT | 48 h | 1.05 µM
Cc1cc2c(C(N)=O)cccc2n1-c1nc2c(c(OCc3ccccc3)n1)CCCN2 | ATP luminescence | 72 h | 3.4 µM
O=C1C(=Nc2ccc(Cl)cc2)c2ccccc2N1Cc1ccc(Br)cc1 | MTT | 48 h | 21.4 µM
O=[N+]([O-])c1cc(I)c(O)c(C=NNc2ccc(Br)cc2)c1 | MTT | 24 h | 15.3 µM
CN1CCc2c(c3ccccc3n2Cc2ccc(C(=O)NO)cc2)C1 | CCK-8 | 48 h | 12 µM
O=c1cc(OCc2cc(-c3ccc(Cl)cc3Cl)no2)c2ccccc2o1 | MTS | 72 h | > 100 µM
S=C(N/N=C/c1cccc2cc3ccccc3nc12)Nc1ccccc1 | MTT | 48 h | > 50 µM
O=c1[nH]cc(F)c(=O)[nH]1 | MTT | 72 h | 3.09 µM
O=C1Nc2ccccc2C1=Nc1ccccc1Br | MTT | 48 h | > 100 µM
Clc1ccc(Cn2nc(-c3nc(-c4ccccc4)no3)c3ccccc32)c(Cl)c1 | – | 48 h | 324 µM
CC(C)c1ccc(/C=C2\NC(=S)N(c3ccccc3)C2=O)cc1 | MTT | – | 63.2 µg/mL
Cc1cc2c(C(N)=O)cccc2n1-c1nc2c(c(NCc3ccccn3)n1)CCCN2 | ATP luminescence | 72 h | 0.8 µM
Fc1ccc2c(-c3nnc(Cc4ccccc4)[nH]3)nn(Cc3ccc(Cl)cc3Cl)c2c1 | – | 48 h | 22 µM
CC(C)c1cccc(C(C)C)c1N=C1C(=O)N(Cc2cccc(Cl)c2)c2ccccc21 | MTT | 48 h | 22.4 µM
C#CCn1c(C2CC(c3ccc(F)cc3)=NN2C(C)=O)nc2ccccc21 (stereo not drawn) | LDH | 48 h | 6.85 µM
Cc1cccc(N=C2C(=O)Nc3ccccc32)c1 | MTT | 48 h | > 100 µM
CC(=O)c1nc2ccccc2n1Cc1cn([C@@H]2O[C@H](CO)[C@H](O)[C@H](O)[C@H]2O)nn1 | LDH | 48 h | 8.68 µM
O=C(CSc1nc2ccccc2s1)N/N=C/c1ccc(OCC(=O)Nc2cccc(Cl)c2)cc1 | MTS | 72 h | > 100 µM
N/C(=N\O)c1ccc(-c2cc(CNc3cccc4cccnc34)on2)cc1 | MTS | 72 h | > 100 µM
COc1cccc2c1C(=O)c1c(O)c3c(c(O)c1C2=O)C[C@@](O)(C(=O)CO)C[C@@H]3O[C@H]1C[C@H](N)[C@H](O)[C@H](C)O1 | MTT | 24 h | 1.06 µM
